Reference: ChEMBL document CHEMBL4261642, “Design, synthesis, and ex vivo evaluation of a selective inhibitor for retinaldehyde dehydrogenase enzymes” (Bioorg Med Chem, 2018)
Calls of active or inactive are those of the source. The rule behind the calls is not given here.

Columns and labels:
[1] = species: Gallus gallus; experiment: Inhibition of N-terminal His6-tagged recombinant chick RALDH3 expressed in Escherichia coli BL21(DE3) cells at 500 nM using RAL as substrate assessed as Km preincubated for 20 mins followed by substrate addition and measured after 30 mins in presence of NADH by fluorescence assay (reference value: 84.45 +/- 30.99 microM)
[2] = molecular target: T1, Aldehyde dehydrogenase, mitochondrial (Homo sapiens, UniProt P05091); experiment: Inhibition of N-terminal His6-tagged recombinant human mitochondrial ALDH2 using propionaldehyde as substrate measured after 30 mins in presence of NADH by Morrison's plot analysis
T1 sequence (P05091 whole entry): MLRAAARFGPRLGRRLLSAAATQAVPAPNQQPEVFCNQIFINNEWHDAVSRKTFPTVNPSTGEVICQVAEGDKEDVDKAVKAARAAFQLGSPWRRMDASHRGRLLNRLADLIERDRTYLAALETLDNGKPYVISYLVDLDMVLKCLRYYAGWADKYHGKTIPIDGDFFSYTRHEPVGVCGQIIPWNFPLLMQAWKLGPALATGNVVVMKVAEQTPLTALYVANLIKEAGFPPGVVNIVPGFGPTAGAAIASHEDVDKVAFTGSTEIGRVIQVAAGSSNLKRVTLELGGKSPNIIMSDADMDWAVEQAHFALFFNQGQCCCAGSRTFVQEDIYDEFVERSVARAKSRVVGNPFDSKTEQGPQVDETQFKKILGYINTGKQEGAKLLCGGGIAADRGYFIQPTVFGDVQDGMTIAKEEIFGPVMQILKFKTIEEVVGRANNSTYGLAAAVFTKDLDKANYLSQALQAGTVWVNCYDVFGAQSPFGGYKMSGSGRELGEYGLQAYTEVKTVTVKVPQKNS

[3] = molecular target: T2, Aldehyde dehydrogenase 1A1 (Gallus gallus, UniProt P27463); experiment: Inhibition of N-terminal His6-tagged recombinant chick RALDH1 expressed in Escherichia coli BL21(DE3) cells using RAL as substrate measured after 30 mins in presence of NADH by Morrison's plot analysis
T2 sequence (P27463 whole entry): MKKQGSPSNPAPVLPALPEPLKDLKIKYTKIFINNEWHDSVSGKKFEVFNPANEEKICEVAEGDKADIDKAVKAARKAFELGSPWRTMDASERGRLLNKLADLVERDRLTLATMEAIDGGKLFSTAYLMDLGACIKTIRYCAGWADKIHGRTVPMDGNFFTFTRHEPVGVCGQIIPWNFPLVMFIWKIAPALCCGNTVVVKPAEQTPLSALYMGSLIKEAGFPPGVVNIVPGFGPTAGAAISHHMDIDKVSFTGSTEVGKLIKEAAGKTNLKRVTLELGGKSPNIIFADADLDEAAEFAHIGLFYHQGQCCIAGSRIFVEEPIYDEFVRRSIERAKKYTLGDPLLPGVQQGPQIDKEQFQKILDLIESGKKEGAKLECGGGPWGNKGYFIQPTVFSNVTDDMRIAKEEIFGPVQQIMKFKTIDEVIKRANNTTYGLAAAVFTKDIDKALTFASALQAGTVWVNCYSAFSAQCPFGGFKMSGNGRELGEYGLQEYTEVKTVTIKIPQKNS
In short: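 Ki obtained by fitting the Morrison tight-binding equation to the 20-min pre-incubation retinaldehyde/NADH fluorescence inhibition data. Inputs were enzyme concentration (RALDH1 0.358, RALDH2 0.091, RALDH3 0.355, hRALDH2 0.176 μM), substrate concentration and Km. Triplicates from 3–5 independent experiments.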

[4] = molecular target: T3, Retinal dehydrogenase 2 (Gallus gallus) (UniProt O93344); experiment: (§1) Inhibition of N-terminal His6-tagged recombinant chick RALDH2 expressed in Escherichia coli BL21(DE3) cells at 250 nM using RAL as substrate assessed as remaining activity preincubated for 20 mins followed by all-trans-retinaldehyde and substrate addition measured after 30 mins in presence of NAD+ by fluorescence assay
T3 sequence (whole entry): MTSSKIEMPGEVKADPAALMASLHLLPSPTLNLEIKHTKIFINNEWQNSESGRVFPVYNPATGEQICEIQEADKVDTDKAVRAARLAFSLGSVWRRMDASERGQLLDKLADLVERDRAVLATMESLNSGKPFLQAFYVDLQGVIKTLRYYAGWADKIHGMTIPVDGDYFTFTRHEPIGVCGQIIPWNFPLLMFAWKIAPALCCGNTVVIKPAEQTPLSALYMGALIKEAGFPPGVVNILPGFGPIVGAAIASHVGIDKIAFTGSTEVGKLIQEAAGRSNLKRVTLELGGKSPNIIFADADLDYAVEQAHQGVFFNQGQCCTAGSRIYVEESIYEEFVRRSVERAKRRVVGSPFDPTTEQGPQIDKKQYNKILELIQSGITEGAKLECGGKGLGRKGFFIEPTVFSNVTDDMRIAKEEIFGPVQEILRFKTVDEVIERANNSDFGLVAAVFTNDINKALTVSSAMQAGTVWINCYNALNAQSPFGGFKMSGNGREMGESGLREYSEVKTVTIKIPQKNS
In short: (§2)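 Chick RALDH2 (91 nM) pre-incubated with 250 nM inhibitor for 0–80 min at 37°C, alone or with 250 μM retinaldehyde or 250 μM NAD+. Reaction then started with the missing substrate and/or cofactor (250 μM retinaldehyde, 4 mM NAD), 30 min at 37°C. Fluorimetric NADH; % activity remaining. Triplicates.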

[5] = molecular target: T1, Aldehyde dehydrogenase, mitochondrial; experiment: Inhibition of N-terminal His6-tagged recombinant human mitochondrial ALDH2 using propionaldehyde as substrate preincubated for 20 mins to 1 hr followed by substrate addition and measured for 5 mins in presence of NADH by spectrophotometric assay
[6] = molecular target: T4, Retinal dehydrogenase 2 (Gallus gallus, UniProt O93344); experiment: Inhibition of N-terminal His6-tagged recombinant chick RALDH2 expressed in Escherichia coli BL21(DE3) cells using RAL as substrate preincubated for 20 mins followed by substrate addition and measured after 30 mins in presence of NADH by fluorescence assay
T4 sequence (O93344 whole entry): T3 sequence (whole entry)
In short: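 Purified His-tagged recombinant enzyme in dialysis buffer with 2 mM DTT. Amounts were chick RALDH1 2 μg (0.358 μM), chick RALDH2 0.5 μg (0.091 μM), chick RALDH3 2 μg (0.355 μM) and human RALDH2 1 μg (0.176 μM). Enzyme pre-incubated 20 min at 37°C with 0–10 μM inhibitor in DMSO. Reaction started with final 4 mM NAD+ in pyrophosphate pH 8.2 buffer plus 250 μM retinaldehyde, 30 min at 37°C. NADH read fluorimetrically (Ex/Em 540/590) against a standard curve. Triplicates, 3–5 experiments.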

[7] = molecular target: T4, Retinal dehydrogenase 2; experiment: Inhibition of RALDH2 in choroidal cytosol fraction from 4 day recovering chick assessed as inhibition of ATRA synthesis pre-incubated for 20 mins followed by […] addition and measured after 30 mins by HPLC analysis
[8] = molecular target: T5, Aldehyde dehydrogenase 1A1 (Gallus gallus) (UniProt P27463); experiment: Irreversible inhibition of N-terminal His6-tagged recombinant chick RALDH1 expressed in Escherichia coli BL21(DE3) cells using RAL as substrate assessed as reduction in enzyme Vmzx preincubated for 20 mins followed by substrate addition and measured after 30 mins in presence of NADH by fluorescence assay
T5 sequence (whole entry): T2 sequence (P27463 whole entry)

[9] = molecular target: T3, Retinal dehydrogenase 2 (Gallus gallus); experiment: as §1, with “80” for “20”; in short: as §2

What does the source list for `CC1=C(/C=C/C(C)=C/C=C/C(C)=C/C(=O)C(Cl)Cl)C(C)(C)CCC1`?
Km [1]: 26.9 µM; Ki [2]: Not Active; Ki [3]: 194 nM; Activity [4]: 27.8%; IC50 [5]: Not Active; IC50 [6]: 55 nM; IC50 [7]: 53.6 nM; inhibition [8]: Active; Activity [9]: 16.5%
